We go through 12 compounds from ChEMBL document CHEMBL1153146, “Novel potent apoA-I peptide mimetics that stimulate cholesterol efflux and pre-beta particle formation in vitro” (Bioorg Med Chem Lett, 2010).

In series [1] the test system is RAW264.7. Put plainly: Induction of [3H]cholesterol efflux in mouse RAW264.7 cells at 30 uM after 24 hrs by scintillation counting. Type of series: functional, cell-based.
Series [2] is described as follows: Toxicity in human RBC assessed as hemolysis. In kind it is cell-based, Erythrocyte. The settings on record: red blood cells (RBC). The procedure, abridged: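 Red blood cell lysis assay; cytotoxicity reported as IC50 in µM.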
The test system of series [3] is RAW264.7. Put plainly: Cytotoxicity against mouse RAW264.7 cells after 24 hrs by MTT assay. Type of series: cell-based. The settings on record: RAW264.7, 24 h. The method in brief: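 RAW macrophage cytotoxicity examined at peptide concentrations up to 160 µM.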
(In general: Formazan colour is commonly taken as a measure of viable cells.)

Series [4] relates to RAW264.7. Put plainly: Induction of [3H]cholesterol efflux in mouse RAW264.7 cells after 24 hrs by scintillation counting. Type of series: functional, cell-based. The conditions noted are these: for pEC50: Mus musculus, RAW264.7, read-out: EC50; for EC50: raw264.7. The method in brief: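 Cholesterol efflux from RAW macrophages; EC50 reported in µM as the mean of three experiments.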

pEC50, pIC50: −log10 of the molar value. Starred links: 1 amine or outer side, 2 acyl side, 3 side chain; linkers in the order of their positions; H or OH if unused. Positions of bridges follow the written chain, without caps; N, C: chain ends. Non-standard residues stand in square brackets, D forms with d. Residues, ends and D or L forms follow the SMILES beside them. X1 = O=C([C@@H](CCCCC=[*:3])N[*:1])[*:2]; X2 = O=C([C@H](CCCCCC=[*:3])N[*:1])[*:2]; Gla = N[C@@H](CC(C(=O)O)C(=O)O)C(=O)O; Aib = CC(C)(N)C(=O)O

`CC(C)C[C@H](NC(=O)[C@H](CCCCN)NC(=O)[C@H](CCC(N)=O)NC(=O)[C@H](CCCCN)NC(=O)[C@H]1CCC/C=C\CCC[C@@H](NC(=O)[C@H](CCC(=O)O)NC(=O)[C@H](CC(N)=O)NC(=O)[C@H](CC(C)C)NC(=O)[C@H](CCCCN)NC(=O)[C@H](CCC(=O)O)NC(=O)[C@H](CCCNC(=N)N)NC(=O)[C@H](Cc2ccccc2)NC(=O)[C@H](CCC(=O)O)NC(=O)[C@H](CC(=O)O)NC(=O)[C@H](CC(C)C)NC(=O)[C@@H](NC(=O)[C@@H]2CCCN2)C(C)C)C(=O)N[C@@H](CC(C)C)C(=O)N[C@@H](CCC(=O)O)C(=O)N[C@@H](C)C(=O)N1)C(=O)N[C@@H](CCCCN)C(=O)O` registered a cholesterol efflux in series [1] of 2%. Moreover, the pIC50 in series [2] and in series [3] was under 3.80 in each case.

`C=CCCC[C@@H](NC(=O)[C@H](CCC(=O)O)NC(=O)[C@H](CC(N)=O)NC(=O)[C@H](CC(C)C)NC(=O)[C@@H](CCCC=C)NC(=O)[C@H](CCC(=O)O)NC(=O)[C@H](CCCNC(=N)N)NC(=O)[C@H](Cc1ccccc1)NC(=O)[C@H](CCC(=O)O)NC(=O)[C@H](CC(=O)O)NC(=O)[C@H](CC(C)C)NC(=O)[C@@H](NC(=O)[C@@H]1CCCN1)C(C)C)C(=O)N[C@@H](CC(C)C)C(=O)N[C@@H](CCC(=O)O)C(=O)N[C@@H](C)C(=O)N[C@@H](CC(C)C)C(=O)N[C@@H](CCCCN)C(=O)N[C@@H](CCC(N)=O)C(=O)N[C@@H](CCCCN)C(=O)N[C@@H](CC(C)C)C(=O)N[C@@H](CCCCN)C(=O)O`: in series [4], the pEC50 (usually −log10 of the EC50, conventionally taken in molar units) is 4.34. Moreover, the pIC50 in series [2] and in series [3] was under 3.80 each time.

With `CC(C)C[C@H](NC(=O)[C@H](C)NC(=O)[C@H](CCC(=O)O)NC(=O)[C@H](CC(C)C)NC(=O)[C@H]1CCC/C=C\CCC[C@@H](NC(=O)[C@H](CCC(=O)O)NC(=O)[C@H](CCCNC(=N)N)NC(=O)[C@H](Cc2ccccc2)NC(=O)[C@H](CCC(=O)O)NC(=O)[C@H](CC(=O)O)NC(=O)[C@H](CC(C)C)NC(=O)[C@@H](NC(=O)[C@@H]2CCCN2)C(C)C)C(=O)N[C@@H](CC(C)C)C(=O)N[C@@H](CC(N)=O)C(=O)N[C@@H](CCC(=O)O)C(=O)N1)C(=O)N[C@@H](CCCCN)C(=O)N[C@@H](CCC(N)=O)C(=O)N[C@@H](CCCCN)C(=O)N[C@@H](CC(C)C)C(=O)N[C@@H](CCCCN)C(=O)O`, the pEC50 in series [4] was 5.00. Moreover, the pIC50 in series [2] and in series [3] was under 3.80 each time.

On to `C=CCCCCC[C@H](NC(=O)[C@H](CCC(=O)O)NC(=O)[C@H](CC(=O)O)NC(=O)[C@H](CC(C)C)NC(=O)[C@@H](NC(=O)[C@@H]1CCCN1)C(C)C)C(=O)N[C@@H](CCCNC(=N)N)C(=O)N[C@@H](CCC(=O)O)C(=O)N[C@@H](CCCCN)C(=O)N[C@@H](CC(C)C)C(=O)N[C@@H](CC(N)=O)C(=O)N[C@H](CCC(=O)O)C(=O)N[C@@H](CCCCC=C)C(=O)N[C@H](CC(C)C)C(=O)N[C@H](CCC(=O)O)C(=O)N[C@H](C)C(=O)N[C@H](CC(C)C)C(=O)N[C@H](CCCCN)C(=O)N[C@H](CCC(N)=O)C(=O)N[C@H](CCCCN)C(=O)N[C@H](CC(C)C)C(=O)N[C@H](CCCCN)C(=O)O`, for which the pEC50 in series [4] is 5.89. In addition, the pIC50 in series [2] and in series [3] was under 3.80 each time.

In the case of `CC(C)C[C@H](NC(=O)[C@H](C)NC(=O)[C@H](CCC(=O)O)NC(=O)[C@H](CC(C)C)NC(=O)[C@@H]1CCC/C=C\CCC[C@@H](NC(=O)[C@H](CCC(=O)O)NC(=O)[C@H](CCCNC(=N)N)NC(=O)[C@H](Cc2ccccc2)NC(=O)[C@H](CCC(=O)O)NC(=O)[C@H](CC(=O)O)NC(=O)[C@H](CC(C)C)NC(=O)[C@@H](NC(=O)[C@@H]2CCCN2)C(C)C)C(=O)N[C@@H](CC(C)C)C(=O)N[C@@H](CC(N)=O)C(=O)N[C@@H](CCC(=O)O)C(=O)N1)C(=O)N[C@@H](CCCCN)C(=O)N[C@@H](CCC(N)=O)C(=O)N[C@@H](CCCCN)C(=O)N[C@@H](CC(C)C)C(=O)N[C@@H](CCCCN)C(=O)O`, the EC50 entry in series [4] is given as “Not Active”. The pIC50 in series [2] and in series [3] was under 3.80 each time.

Take `CC(C)C[C@H](NC(=O)[C@H](C)NC(=O)[C@H](CCC(=O)O)NC(=O)[C@H](CC(N)=O)NC(=O)[C@H](CC(C)C)NC(=O)[C@H](CCCCN)NC(=O)[C@H](CCC(=O)O)NC(=O)[C@H](CCCNC(=N)N)NC(=O)[C@H](Cc1ccccc1)NC(=O)[C@H](CCC(=O)O)NC(=O)[C@H](CC(=O)O)NC(=O)[C@H](CC(C)C)NC(=O)[C@@H](NC(=O)[C@@H]1CCCN1)C(C)C)C(=O)N[C@@H](CC(C(=O)O)C(=O)O)C(=O)N[C@@H](C)C(=O)N[C@@H](CC(C)C)C(=O)N[C@@H](CCCCN)C(=O)N[C@@H](CCC(N)=O)C(=O)N[C@@H](CCCCN)C(=O)N[C@@H](CC(C)C)C(=O)N[C@@H](CCCCN)C(=O)O` (H-PVLDEFREKLNEAL[Gla]ALKQKLK-OH): the negative logarithm of the EC50 (pEC50) in series [4] is 3.63. Moreover, the pIC50 (commonly the negative decadic logarithm of the IC50, by convention in mol/L) is 4.12 in series [2] and under 3.80 in series [3].

For `CC(C)C[C@H](NC(=O)[C@H](CCCCN)NC(=O)[C@H](CCC(N)=O)NC(=O)[C@H](CCCCN)NC(=O)[C@H](CC(C)C)NC(=O)C(C)(C)NC(=O)[C@H](CCC(=O)O)NC(=O)[C@H](CC(C)C)NC(=O)C(C)(C)NC(=O)[C@H](CCC(=O)O)NC(=O)[C@H](CC(N)=O)NC(=O)[C@H](CC(C)C)NC(=O)[C@H](CCCCN)NC(=O)[C@H](CCC(=O)O)NC(=O)[C@H](CCCNC(=N)N)NC(=O)[C@H](Cc1ccccc1)NC(=O)[C@H](CCC(=O)O)NC(=O)[C@H](CC(=O)O)NC(=O)[C@H](CC(C)C)NC(=O)[C@@H](NC(=O)[C@@H]1CCCN1)C(C)C)C(=O)N[C@@H](CCCCN)C(=O)O` (H-PVLDEFREKLNE[Aib]LE[Aib]LKQKLK-OH), the pEC50 in series [4] was 4.64. Also, the pIC50 in series [2] and in series [3] was under 3.80 in each case.

Turning to `CC(C)C[C@H](NC(=O)[C@H](C)NC(=O)[C@H](CC(C(=O)O)C(=O)O)NC(=O)[C@H](CC(C)C)NC(=O)C(C)(C)NC(=O)[C@H](CCC(=O)O)NC(=O)[C@H](CC(N)=O)NC(=O)[C@H](CC(C)C)NC(=O)[C@H](CCCCN)NC(=O)[C@H](CCC(=O)O)NC(=O)[C@H](CCCNC(=N)N)NC(=O)[C@H](Cc1ccccc1)NC(=O)[C@H](CCC(=O)O)NC(=O)[C@H](CC(=O)O)NC(=O)[C@H](CC(C)C)NC(=O)[C@@H](NC(=O)[C@@H]1CCCN1)C(C)C)C(=O)N[C@@H](CCCCN)C(=O)N[C@@H](CCC(N)=O)C(=O)N[C@@H](CCCCN)C(=O)N[C@@H](CC(C)C)C(=O)N[C@@H](CCCCN)C(=O)O` (H-PVLDEFREKLNE[Aib]L[Gla]ALKQKLK-OH), the pEC50 in series [4] is 4.39. The pIC50 is 4.12 in series [2] and under 3.80 in series [3].

Turning to `CC(C)C[C@H](NC(=O)[C@H](C)NC(=O)[C@H](CCC(=O)O)NC(=O)[C@H](CC(N)=O)NC(=O)[C@H](CC(C)C)NC(=O)[C@H](CCCCN)NC(=O)[C@H](CC(C(=O)O)C(=O)O)NC(=O)[C@H](CCCNC(=N)N)NC(=O)[C@H](Cc1ccccc1)NC(=O)[C@H](CCC(=O)O)NC(=O)[C@H](CC(=O)O)NC(=O)[C@H](CC(C)C)NC(=O)[C@@H](NC(=O)[C@@H]1CCCN1)C(C)C)C(=O)N[C@@H](CCC(=O)O)C(=O)N[C@@H](C)C(=O)N[C@@H](CC(C)C)C(=O)N[C@@H](CCCCN)C(=O)N[C@@H](CCC(N)=O)C(=O)N[C@@H](CCCCN)C(=O)N[C@@H](CC(C)C)C(=O)N[C@@H](CCCCN)C(=O)O` (H-PVLDEFR[Gla]KLNEALEALKQKLK-OH), the pEC50 in series [4] was 3.85. The pIC50 in series [2] is 4.40; in series [3], under 3.80.

As for `CC(C)C[C@H](NC(=O)[C@H](C)NC(=O)[C@H](CCC(=O)O)NC(=O)[C@H](CC(C)C)NC(=O)C(C)(C)NC(=O)[C@H](CCC(=O)O)NC(=O)[C@H](CC(N)=O)NC(=O)[C@H](CC(C)C)NC(=O)[C@H](CCCCN)NC(=O)[C@H](CC(C(=O)O)C(=O)O)NC(=O)[C@H](CCCNC(=N)N)NC(=O)[C@H](Cc1ccccc1)NC(=O)[C@H](CCC(=O)O)NC(=O)[C@H](CC(=O)O)NC(=O)[C@H](CC(C)C)NC(=O)[C@@H](NC(=O)[C@@H]1CCCN1)C(C)C)C(=O)N[C@@H](CCCCN)C(=O)N[C@@H](CCC(N)=O)C(=O)N[C@@H](CCCCN)C(=O)N[C@@H](CC(C)C)C(=O)N[C@@H](CCCCN)C(=O)O` (H-PVLDEFR[Gla]KLNE[Aib]LEALKQKLK-OH), the pEC50 in series [4] is 4.36. The pIC50 in series [2] was 4.12; in series [3], under 3.80.

Turning to `CC.CC(C)C[C@H](NC(=O)[C@H](C)NC(=O)[C@H](CCC(=O)O)NC(=O)[C@H](CC(C)C)NC(=O)[C@@H]1CCCCC/C=C\CCCC[C@@H](NC(=O)[C@H](CCC(=O)O)NC(=O)[C@H](CC(=O)O)NC(=O)[C@H](CC(C)C)NC(=O)[C@@H](NC(=O)[C@@H]2CCCN2)C(C)C)C(=O)N[C@@H](CCCNC(=N)N)C(=O)N[C@@H](CCC(=O)O)C(=O)N[C@@H](CCCCN)C(=O)N[C@@H](CC(C)C)C(=O)N[C@@H](CC(N)=O)C(=O)N[C@@H](CCC(=O)O)C(=O)N1)C(=O)N[C@@H](CCCCN)C(=O)N[C@@H](CCC(N)=O)C(=O)N[C@@H](CCCCN)C(=O)N[C@@H](CC(C)C)C(=O)N[C@@H](CCCCN)C(=O)O` (H-PVLDE[X1]REKLNE[X2]LEALKQKLK-OH; staple (Z) 6-13), in series [4], the pEC50 was 5.70. The negative-log IC50 (pIC50) in series [2] and in series [3] was under 3.80 each time.

In the case of H-PVLDEFREKLNEELEALKQKLK-OH, the EC50 result in series [4] was “Not Active”. Besides, the pIC50 is 4.40 in series [2] and under 3.80 in series [3].
